Laboratory results taken from ChEMBL document CHEMBL1122654, “Phosphorus analogues of gamma-aminobutyric acid, a new class of anticonvulsants” (J Med Chem, 1984).
Active and inactive are the calls of the source.

Columns and labels:
[1] = tested on: Mus musculus; test: In vivo anticonvulsant activity against electric shock induced seizures(MES) in mice 0.5 hr after ip administration; ++ indicates activity at 300 mg/kg.; type: functional, organism-based; design: dose 300 mg/kg
[2] = tested on: Mus musculus; test: In vivo anticonvulsant activity against electric shock induced seizures(MES) in mice 4 hr after ip administration; + indicates activity at 600 mg/kg.; type: functional, organism-based; design: dose 600 mg/kg
[3] = tested on: Mus musculus; test: In vivo anticonvulsant activity against pentylene tetrazole seizure threshold(SMC) in mice 0.5 hr after sc administration; + indicates activity at 600 mg/kg.; type: functional, organism-based; design: dose 600 mg/kg
[4] = tested on: Mus musculus; test: In vivo anticonvulsant activity against pentylene tetrazole seizure threshold(SMC) in mice 4 hr after sc administration; + indicates activity at 600 mg/kg.; type: functional, organism-based; design: dose 600 mg/kg
[5] = tested on: Mus musculus; test: In vivo neurotoxicity at 600mg/kg, number of animals exhibiting neurotoxicity in the rotarod test / number of animals tested 0.5 hr; 4/4; type: toxicity, organism-based
[6] = tested on: Mus musculus; test: In vivo neurotoxicity at 600 mg/kg, number of animals exhibiting neurotoxicity in the rotarod test / number of animals tested 4 hr; 1/2; type: toxicity, organism-based; design: dose 600 mg/kg
[7] = Partition coefficient (logP); type: physicochemical; details: octanol/water
[8] = biological target: T1, GABA-A receptor; anion channel (Rattus norvegicus) (UniProt O09028+P15431+P18506+P18508+P19969+P20236+P23574+P23576+P28471+P28473+P30191+P62813+P63079+P63138+Q91ZM7+Q9ES14); test: Displacement of [3H]GABA from Gamma-aminobutyric acid A receptor binding sites in brain homogenates (relative to 1 mM GABA) at 100 uM; type: tissue-based
How it was run: (§1)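 Male Sprague-Dawley rat brain, frozen, homogenized in 50 mM Tris-citrate (pH 7.1 at 4 °C). Membranes treated with 0.05% Triton X-100 for 30 min at 37 °C and resuspended at 0.5–1.0 mg/mL protein. Incubated with 8 nM [3H]GABA for 5 min at 4 °C, stopped by centrifugation, and counted by scintillation. Test concentration 100 µM. Expressed as percent of the inhibition given by 1 mM GABA. Mean of two experiments, each in triplicate.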

[9] = organism: Rattus norvegicus; test: (§2) Displacement of [3H]GABA from GABA-B binding sites in brain homogenates (relative to 100 uM baclofen) at 100 uM; type: tissue-based
How it was run: (§3)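 Rat brain membrane binding (male Sprague-Dawley) using 10 nM [3H]GABA, with 100 µM isoguvacine present to block GABA-A sites. Test concentration 100 µM. Percent inhibition expressed relative to 100 µM baclofen. Mean of two separate experiments, each in triplicate.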

[10] = biological target: T1, GABA-A receptor; anion channel (Rattus norvegicus); test: Displacement of [3H]-GABA from Gamma-aminobutyric acid A receptor binding sites in brain homogenates (relative to 1 mM GABA) at 100 uM; type: tissue-based; how it was run: as §1
[11] = tested on: Mus musculus; test: In vivo anticonvulsant activity against electric shock induced seizures(MES) in mice 0.5 hr after ip administration; inactive at 600 mg/kg; type: functional, organism-based; design: dose 600 mg/kg
[12] = tested on: Mus musculus; test: In vivo anticonvulsant activity against pentylene tetrazole seizure threshold(SMC) in mice 0.5 hr after sc administration; inactive at 600 mg/kg; type: functional, organism-based; design: dose 600 mg/kg
[13] = tested on: Mus musculus; test: In vivo anticonvulsant activity against pentylene tetrazole seizure threshold(SMC) in mice 4 hr after sc administration; inactive at 600 mg/kg; type: functional, organism-based; design: dose 600 mg/kg
[14] = tested on: Mus musculus; test: In vivo neurotoxicity at 600 mg/kg, number of animals exhibiting neurotoxicity in the rotarod test / number of animals tested 4 hr; type: toxicity, organism-based; design: dose 600 mg/kg
[15] = tested on: Mus musculus; test: In vivo neurotoxicity at 600 mg/kg, number of animals exhibiting neurotoxicity in the rotarod test / number of animals tested at 0.5 hr; type: toxicity, organism-based; design: dose 600 mg/kg
[16] = tested on: Mus musculus; test: In vivo anticonvulsant activity against electric shock induced seizures(MES) in mice 4 hr after ip administration; inactive at 600 mg/kg; type: functional, organism-based; design: dose 600 mg/kg
[17] = biological target: GABA B receptor (Rattus norvegicus) (UniProt Q9Z0U4+O88871); test: as §2; type: tissue-based; how it was run: as §3
[18] = tested on: Mus musculus; test: In vivo anticonvulsant activity against electric shock induced seizures(MES) in mice; 104-131; type: functional
[19] = tested on: Mus musculus; test: In vivo neurotoxicity at 600 mg/kg, number of animals exhibiting neurotoxicity in the rotarod test / number of animals tested 4 hr; 0/2; type: toxicity, organism-based; design: dose 600 mg/kg
[20] = tested on: Mus musculus; test: In vivo neurotoxicity at 600 mg/kg, number of animals exhibiting neurotoxicity in the rotarod test / number of animals tested at 0.5 hr; 0/4; type: toxicity, organism-based; design: dose 600 mg/kg
[21] = tested on: Mus musculus; test: In vivo neurotoxicity at 600 mg/kg, number of animals exhibiting neurotoxicity in the rotarod test / number of animals tested 4 hr; 2/2; type: toxicity, organism-based; design: dose 600 mg/kg
[22] = tested on: Mus musculus; test: In vivo neurotoxicity at 600 mg/kg, number of animals exhibiting neurotoxicity in the rotarod test / number of animals tested at 0.5 hr; 4/4; type: toxicity, organism-based; design: dose 600 mg/kg
[23] = tested on: Mus musculus; test: In vivo anticonvulsant activity against electric shock induced seizures(MES) in mice 0.5 hr after ip administration; active at 600 mg/kg; type: functional, organism-based; design: dose 600 mg/kg

Structure (SMILES): CCOP(=O)(OCC)c1cccc(N)c1
- Anticonvulsant activity [1]: activity at 300 mg/kg
- Anticonvulsant activity [2]: activity at 300 mg/kg
- Anticonvulsant activity [3]: activity at 300 mg/kg
- Anticonvulsant activity [4]: activity at 300 mg/kg
- Toxicity [5]: 4
- Toxicity [6]: 1

Structure (SMILES): CCOP(=O)(OCC)Oc1ccc(SC)c(Cl)c1
- logP [7]: 3.21

Structure (SMILES): COP(=S)(OC)Oc1cccc(NC(C)=O)c1
- inhibition [8]: inactive

Structure (SMILES): CCCCN1C(=O)CCP1(=O)c1ccccc1 (centres undefined)
- inhibition [9]: 67%
- inhibition [10]: 17%

Structure (SMILES): CC(=O)Nc1ccccc1OP(=O)(Oc1ccccc1NC(C)=O)c1ccccc1
- inhibition [10]: 46%
- Anticonvulsant activity [11]: inactive
- Anticonvulsant activity [12]: inactive
- Anticonvulsant activity [13]: inactive
- Toxicity [14]: Not Active
- Toxicity [15]: Not Active
- Anticonvulsant activity [16]: inactive

Structure (SMILES): COP(=S)(OC)Oc1ccc([N+](=O)[O-])c(C)c1 [FENITROTHION]
- logP [7]: 3.3

Structure (SMILES): CC(=O)Nc1ccccc1OP(=O)(Oc1ccccc1)Oc1ccccc1
- inhibition [17]: 36%
- inhibition [10]: 54%
- Anticonvulsant activity [11]: inactive
- Anticonvulsant activity [12]: inactive
- Anticonvulsant activity [13]: inactive
- Toxicity [14]: Not Active
- Toxicity [15]: Not Active
- Anticonvulsant activity [16]: inactive

Structure (SMILES): COP(=O)(OC)Oc1ccc([N+](=O)[O-])cc1Cl
- logP [7]: 1.83

Structure (SMILES): NCCOP(=O)(O)Oc1ccccc1
- inhibition [17]: 40%
- inhibition [10]: 13%
- Anticonvulsant activity [11]: inactive
- Anticonvulsant activityAnticonvulsant activity [12]: inactive
- Anticonvulsant activity [13]: inactive
- Anticonvulsant activity [16]: inactive

Structure (SMILES): CN1C(=O)CC(c2ccccc2)C1=O (centres undefined) [PHENSUXIMIDE]
- ED50 [18]: 112 mg/kg

Structure (SMILES): COP(=S)(OC)Oc1ccc([N+](=O)[O-])cc1 [METHYL PARATHIONE]
- logP [7]: 2.51

Structure (SMILES): CCOP(=S)(OCC)Oc1ccc(SC)c(Cl)c1
- logP [7]: 5.06

Structure (SMILES): COP(=S)(OC)Oc1cc(C)c([N+](=O)[O-])c(C)c1
- logP [7]: 3.89

Structure (SMILES): Nc1cccc(P(=O)(O)O)c1
- Toxicity [19]: 0
- Toxicity [20]: 0

Structure (SMILES): CCc1cc(OP(=S)(OC)OC)ccc1[N+](=O)[O-]
- logP [7]: 3.84

Structure (SMILES): CC(CNP(=O)(Oc1ccccc1)Oc1ccccc1)NP(=O)(Oc1ccccc1)Oc1ccccc1 (centres undefined)
- inhibition [17]: 20%

Structure (SMILES): CC(C)OP(=O)(OC(C)C)c1cccc(N)c1
- Anticonvulsant activity [1]: activity at 300 mg/kg
- Anticonvulsant activity [2]: activity at 300 mg/kg
- Toxicity [21]: 2
- Toxicity [22]: 4

Structure (SMILES): CCOP(=S)(OCC)Oc1ccccc1NC(C)=O
- inhibition [17]: 35%

Structure (SMILES): CC(C)(C)CC(C)(C)NP(=O)(Oc1ccccc1)Oc1ccccc1
- inhibition [17]: 65%
- Anticonvulsant activity [23]: active at 600 mg/kg

Structure (SMILES): CCOP(=O)(OCC)Oc1ccc(SC)cc1Cl
- logP [7]: 3.05
